In ChEMBL document CHEMBL1156683, “Basic 3-hydroxypyridin-4-ones: potential antimalarial agents” (Eur J Med Chem, 2008):

Columns and labels:
[1] = system: Rattus norvegicus; experiment: Iron-clearing efficiency in po dosed [59Fe]ferritin-loaded Wistar rat assessed as iron mobilization; type: functional
Outline: (§1)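 Male Wistar rats, normal, fasted, 190–230 g. Hepatocytes labelled with ⁵⁹Fe by tail-vein [⁵⁹Fe]ferritin; chelator given orally 1 h later, controls received water. Individual metabolic cages collected urine and faeces; food allowed 1 h after dosing, water unrestricted. Killed 24 h after ferritin; liver and gastrointestinal tract with contents and faeces gamma counted.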

[2] = Partition coefficient, log P of the compound; type: physicochemical; details: octanol/water
Outline: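 Calculated from the measured octanol/MOPS pH 7.4 distribution coefficient divided by the fraction of neutral species at pH 7.4, which is derived from the measured pKa values.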

[3] = system: Plasmodium falciparum; experiment: Antimalarial activity against chloroquine-resistant Plasmodium falciparum TM267TR after 24 hrs by [3H]hypoxanthine; type: functional, organism-based
Outline: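 Clone maintained in human red cells in RPMI 1640 with 10% human serum, 25 mM HEPES and 25 mM NaHCO₃. Cultures were sorbitol-synchronized, washed, then diluted with normal red cells to 1% hematocrit and 0.5% parasitemia. Incubated with serial dilutions of chelator. ³H-hypoxanthine pulse for a further 18 h, then harvested and counted by scintillation. IC₅₀ by non-linear regression of triplicate dose-response curves.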

[4] = Octanol-MOPS buffer distribution coefficient, DC at pH 7.4; type: physicochemical; details: octanol/water
Outline: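 Automated continuous-flow filter-probe method, 1-octanol versus 50 mM MOPS buffer pH 7.4, phases mutually presaturated. Compound dissolved in buffer to absorbance 0.5–1.5 units at a preselected wavelength; aqueous phase separated by hydrophilic cellulose filter and read by absorbance. n = 5.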

[5] = system: Rattus norvegicus; experiment: Iron-clearing efficiency in po dosed [59Fe]ferritin-loaded Wistar rat assessed as iron removal; type: functional; outline: as §1
[6] = Dissociation constant, pKa corresponding to dissociation of the 3-hydroxyl group by potentiometric titration; type: physicochemical
Outline: (§2)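 Ligand protonation constants from an automated titration system, potentiometric and spectrophotometric read-outs. Values optimized by non-linear least-squares regression, accuracy ±0.02 pH unit.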

[7] = Dissociation constant, pKa corresponding to deprotonation of the basic substituent by potentiometric titration; type: physicochemical; outline: as §2
[8] = Dissociation constant, pKa corresponding to protonation of the 4-hydroxy group by potentiometric titration; type: physicochemical; outline: as §2
[9] = Dissociation constant, pKa corresponding to deprotonation of the basic substituent by spectrophotometric titration; type: physicochemical; outline: as §2
[10] = Dissociation constant, pKa corresponding to dissociation of the 3-hydroxyl group by spectrophotometric titration; type: physicochemical; outline: as §2
[11] = Dissociation constant, pKa corresponding to protonation of the 4-hydroxy group by spectrophotometric titration; type: physicochemical; outline: as §2

Row | Structure (SMILES) | Activity [1] [%] | logP [2] | IC50 [3] [µM] | D [4] | Activity [5] [%] | pKa [6] | pKa [7] | pKa [8] | pKa [9] | pKa [10] | pKa [11]
1 | CCn1ccc(=O)c(O)c1C(C)O (stereo unspecified) | 48.4 | -0.557 | 45 | 0.266 | 44.5 | – | – | – | – | – | –
2 | Cn1c(CO)cc(=O)c(O)c1CN1CCCCC1 | – | 0.295 | 29 | 1.636 | – | 10.5 | 6.74 | 2.14 | 6.67 | 10.4 | 2.41
3 | Cn1c(CO)cc(=O)c(O)c1CN1CCOCC1 | – | -0.765 | 35 | 0.17 | – | 9.77 | 5.1 | 1.98 | 4.99 | 9.75 | 2.14
4 | Cc1c(O)c(=O)ccn1CCN1CCCCC1 | 22.7 | 0.31 | 35 | 0.96 | 18.8 | 9.63 | 7.42 | 2.77 | 7.47 | 9.71 | 2.88
5 | O=c1ccn(CCN2CCCCC2)c(CO)c1O | 23.3 | 0.019 | 10 | 0.501 | 19.4 | 9.28 | 7.35 | 2.25 | 7.43 | 9.24 | 2.2
6 | Cc1c(O)c(=O)ccn1CCN(C)C | 13 | -0.657 | 80 | 0.154 | 9.1 | 9.75 | 7.05 | 2.74 | 7.02 | 9.58 | 2.86
7 | Cn1cc(O)c(=O)cc1CN1CCCCC1 | – | 0.64 | 31 | 3.493 | – | 8.85 | 6.74 | 2.15 | 6.72 | 8.86 | 2.16
8 | CC(O)c1c(O)c(=O)ccn1CCN1CCCCC1 (stereo unspecified) | 23.1 | 0.242 | 8 | 0.908 | 19.2 | 8.7 | 7.37 | 2.17 | 7.35 | 8.73 | 2.14
9 | CCc1c(O)c(=O)ccn1CCCn1ccnc1 | 6.8 | -0.326 | 65 | 0.42 | 2.9 | 9.71 | 6.55 | 3.09 | 6.47 | 9.66 | 3.15
10 | Cc1c(O)c(=O)ccn1CCCn1ccnc1 | 5.3 | -0.392 | 85 | 0.344 | 1.4 | 9.92 | 6.6 | 3.13 | 6.71 | 9.82 | 3.08
11 | CCN(CC)CCn1ccc(=O)c(O)c1C | 12.4 | 0.059 | 50 | 0.493 | 8.5 | 9.65 | 7.53 | 2.63 | 7.5 | 9.6 | 2.66
12 | CCc1c(O)c(=O)ccn1CCN1CCCCC1 | 30.4 | 0.946 | 25 | 4.591 | 26.5 | 9.67 | 7.34 | 2.73 | 7.38 | 9.7 | 2.74
13 | Cc1c(O)c(=O)ccn1CCN1CCOCC1 | – | -0.909 | 50 | 0.122 | – | 9.71 | 4.89 | 2.67 | 4.91 | 9.68 | 2.64
14 | Cc1cc(=O)c(O)c(CN2CCCCC2)n1C | – | 0.559 | 23 | 2.536 | – | 10.8 | 7.07 | 2.5 | 6.98 | 10.3 | 2.73
15 | CCc1c(O)c(=O)ccn1CCN(C)C | 20.3 | -0.114 | 85 | 0.538 | 16.4 | 9.66 | 6.88 | 2.62 | 7.16 | 9.58 | 2.68
16 | O=c1cc(CN2CCCCC2)n(CCN2CCCCC2)cc1O | – | 1.84 | 21.5 | 26.11 | – | 8.83 | 7.58 | 1.16 | 7.6 | 8.95 | 2.04
17 | Cc1cc(=O)c(O)c(CN2CCOCC2)n1C | – | -0.435 | 50 | 0.364 | – | 10.1 | 4.89 | 2.38 | 4.82 | 9.72 | 2.43
18 | CCc1c(O)c(=O)ccn1CC | 58.3 | 0.257 | 55 | 1.79 | 54.4 | – | – | – | – | – | –
19 | Cc1c(O)c(=O)ccn1C [DEFERIPRONE] | 13.4 | – | 67.5 | 0.17 | 9.5 | – | – | – | – | – | –
